This note sets out measurements from ChEMBL document CHEMBL4043244, “Diverse amide analogs of sulindac for cancer treatment and prevention” (Bioorg Med Chem Lett, 2017).

The nature of assay [1]: Growth inhibition of human NALM16 cells after 72 hrs by CellTiter-Glo reagent based assay. It counts as functional, cell-based.
A further assay relates to REH. As to the kind of experiment: Growth inhibition of human REH cells after 72 hrs by CellTiter-Glo reagent based assay. It counts as functional, cell-based.
A further assay concerns BJ. As to the kind of experiment: Growth inhibition of human BJ cells after 72 hrs by CellTiter-Glo reagent based assay. It counts as cell-based. An outline of the steps:
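Normal human foreskin fibroblast (BJ) counter-screen for cytotoxicity, with drug tested at 10 μM.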

The subject of a further assay is HT-29. As to the kind of experiment: Growth inhibition of human HT-29 cells after 72 hrs by CellTiter-Glo reagent based assay. The assay is classed as functional. The settings on record: HT-29, 72 h. An outline of the steps: (§1)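 Cancer cell lines (PC3 prostate, HT29 colorectal carcinoma, MDA-MB-231 breast) were screened by quantitative high-throughput screening in whole cells, and CC50 values were derived.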

A further assay concerns MDA-MB-231. As to the kind of experiment: Growth inhibition of human MDA-MB-231 cells after 72 hrs by CellTiter-Glo reagent based assay. Conditions: MDA-MB-231, 72 h; call rule not given here. The assay is classed as functional. An outline of the steps: as §1
The test system of a further assay is 697. As to the kind of experiment: Growth inhibition of human 697 cells after 72 hrs by CellTiter-Glo reagent based assay. It counts as functional, cell-based.
For a further assay, the system named is PC-3. As to the kind of experiment: Growth inhibition of human PC3 cells after 72 hrs by CellTiter-Glo reagent based assay. It counts as functional. The settings on record: PC-3, 72 h. The method, boiled down:
as §1

Assay [2] can be described thus: Growth inhibition of mouse CPC300 cells after 72 hrs by CellTiter-Glo reagent based assay. It counts as functional, cell-based.
The test system of a further assay is Jurkat E6.1. Nature of the assay: Growth inhibition of human Jurkat E6-1 cells after 72 hrs by CellTiter-Glo reagent based assay. It counts as functional, cell-based.
For the next assay, the system named is Raji. As to the kind of experiment: Growth inhibition of human Raji cells after 72 hrs by CellTiter-Glo reagent based assay. The assay is classed as functional, cell-based.
The mark [3] stands for this setting: Homo sapiens, NALM16, 72 h, read-out: EC50.
The mark [4] stands for this setting: Homo sapiens, REH, 72 h, read-out: EC50.
[5] abbreviates: Mus musculus, CPC300, 72 h, read-out: EC50.
The mark [6] stands for this setting: Homo sapiens, Raji, 72 h, read-out: EC50.
The mark [7] stands for this setting: Homo sapiens, 697, 72 h, read-out: EC50.

Bounds are passed on as bounds.

With `CSc1ccc(/C=C2/C(C)=C(CC(=O)NCCN(C)C)c3cc(F)ccc32)cc1`, the concentration giving a half-maximal response (EC50) result in assay [1] (nalm16) is “Not Active”; in the assay on REH (reh) it was “Not Active”; in the assay on BJ it was over 7.57 µM; with 697 (697), “Not Active”; in assay [2] (cpc300), “Not Active”; in the assay with Jurkat E6.1 (jurkat e6.1), “Not Active”. The EC50 entry in the assay with Raji (raji) is “Not Active”. For the same compound, the CC50 in the assay on HT-29 stood at 0.65 µM; in the assay on MDA-MB-231, 2.67 µM; in the assay on PC-3 it was 3.12 µM.
For the compound `CC1=C(CC(=O)N(C)CCN(C)C)c2cc(F)ccc2/C1=C\c1nc2ccccc2s1`, the EC50 was 0.3 µM in [1] (setting [3]); “Not Active” in the assay on REH (reh); over 7.57 µM with BJ; “Not Active” with 697 (697); “Not Active” in assay [2] (cpc300); “Not Active” in the assay with Jurkat E6.1 (jurkat e6.1). Also, the EC50 result with Raji (raji) is listed as “Not Active”. For the same compound, the CC50 in the assay on HT-29 worked out at 2.02 µM; in the assay on MDA-MB-231 it was 3.8 µM; with PC-3, 5.88 µM.
Turning to `COc1cc(/C=C2/C(C)=C(CC(=O)N3CCN(c4ccncc4)CC3)c3cc(F)ccc32)cc(OC)c1OC`, the EC50 result is “Not Active” in [1] (nalm16); 27 µM in the assay with REH (setting [4]); over 7.57 µM with BJ; “Not Active” with 697 (697); “Not Active” in [2] (cpc300); “Not Active” with Jurkat E6.1 (jurkat e6.1). For the same compound, the EC50 result in the assay on Raji (raji) is listed as “Not Active”. In addition, the CC50 in the assay with HT-29 was found to be 2.79 µM; with MDA-MB-231, 6.5 µM; in the assay with PC-3 it was 5.45 µM.
Regarding `CSc1ccc(/C=C2/C(C)=C(CC(=O)N3CCN(CCN(C)C)CC3)c3cc(F)ccc32)cc1`, the half-maximal effective concentration (EC50) in assay [1] (setting [3]) was 1.9 µM; in the assay on REH (reh) it was “Not Active”; with BJ, over 7.57 µM; with 697 (697) it was “Not Active”; in [2] (setting [5]), 27 µM; in the assay on Jurkat E6.1 (jurkat e6.1), “Not Active”. In addition, in the assay with Raji (raji), the concentration giving a half-maximal response (EC50) result is “Not Active”. For the same compound, the CC50 is 2.17 µM with HT-29, 4.05 µM in the assay with MDA-MB-231 and 6.23 µM in the assay on PC-3.
Consider `CSc1ccc(/C=C2/C(C)=C(CC(=O)N(C)CCN(C)C)c3cc(F)ccc32)cc1`, for which the half-maximal effective concentration (EC50) in assay [1] (setting [3]) was 0.071 µM; in the assay on REH (reh), “Not Active”; in the assay on BJ it was over 7.57 µM; in the assay with 697 (697) it was “Not Active”; in assay [2] (cpc300) it was “Not Active”; with Jurkat E6.1 (jurkat e6.1) it was “Not Active”. The half-maximal effective concentration (EC50) in the assay with Raji (setting [6]) is 0.83 µM. Moreover, the half-maximal cytotoxic concentration (CC50) is 1.83 µM with HT-29, 3.98 µM with MDA-MB-231 and 5.63 µM in the assay with PC-3.
`CC1=C(CC(=O)NCc2ccccc2)c2cc(F)ccc2/C1=C\c1ccc([S+](C)[O-])cc1` (stereo not drawn): the EC50 in assay [1] (setting [3]) is 1.3 µM; in the assay on REH (setting [4]), 3.3 µM; in the assay with BJ, over 7.57 µM; in the assay on 697 (setting [7]) it was 4.1 µM; in assay [2] (setting [5]) it was 120 µM; in the assay on Jurkat E6.1 (Homo sapiens, Jurkat E6.1, 72 h, read-out: EC50) it was 1.3 µM. For the same compound, the 50% effective concentration (EC50) in the assay on Raji (setting [6]) is 2.6 µM. Besides, the CC50 in the assay with HT-29 was determined as 0.5 µM; in the assay on MDA-MB-231 it was 0.78 µM; in the assay with PC-3, 2.64 µM.
For the compound `CC1=C(CC(=O)N2CCN(c3ccncc3)CC2)c2cc(F)ccc2/C1=C\c1nc2ccccc2s1`, the EC50 entry is “Not Active” in assay [1] (nalm16); “Not Active” with REH (reh); over 7.57 µM with BJ; “Not Active” in the assay on 697 (697); 72 µM in assay [2] (setting [5]); “Not Active” in the assay on Jurkat E6.1 (jurkat e6.1). The half-maximal effective concentration (EC50) entry in the assay with Raji (raji) is reported as “Not Active”. The 50% cytotoxic concentration (CC50) with HT-29 is 5.25 µM; in the assay with MDA-MB-231, 7.71 µM; in the assay with PC-3, 12.3 µM.
For `CSc1ccc(/C=C2/C(C)=C(CC(=O)N3CCN(c4ccncc4)CC3)c3cc(F)ccc32)cc1`, the EC50 result in assay [1] (nalm16) was “Not Active”; with REH (reh), “Not Active”; with BJ, over 7.57 µM; in the assay with 697 (697), “Not Active”; in assay [2] (setting [5]), 50 µM; with Jurkat E6.1 (jurkat e6.1), “Not Active”. Also, in the assay with Raji (raji), the concentration for a half-maximal effect (EC50) result is given as “Not Active”. Also, the CC50 in the assay with HT-29 was 1.13 µM; with MDA-MB-231, 3.08 µM; in the assay with PC-3 it was 2.76 µM.
With `CC1=C(CC(=O)NCCN2CCCC2)c2cc(F)ccc2/C1=C\c1nc2ccccc2s1`, the EC50 entry is “Not Active” in assay [1] (nalm16); 18 µM in the assay on REH (setting [4]); over 7.57 µM in the assay with BJ; “Not Active” in the assay with 697 (697); “Not Active” in [2] (cpc300); “Not Active” with Jurkat E6.1 (jurkat e6.1). Also, the EC50 in the assay on Raji (setting [6]) was 47 µM. The values for the CC50 with HT-29, in the assay on MDA-MB-231 and in the assay with PC-3 were 1.21 µM, 3.56 µM and 4.94 µM, respectively.
On to `CC1=C(CC(=O)NCCCN(C)C)c2cc(F)ccc2/C1=C\c1nc2ccccc2s1`, for which the EC50 in assay [1] (setting [3]) was 0.35 µM; in the assay on REH (reh), “Not Active”; in the assay with BJ it was over 7.57 µM; in the assay on 697 (697) it was “Not Active”; in assay [2] (setting [5]), 65 µM; in the assay with Jurkat E6.1 (jurkat e6.1), “Not Active”. Moreover, the EC50 result in the assay on Raji (raji) was “Not Active”. Moreover, the CC50 was 1.05 µM in the assay on HT-29, 1.93 µM in the assay with MDA-MB-231 and 3.25 µM with PC-3.
Take `CSc1ccc(/C=C2/C(C)=C(CC(=O)N3CCCN(C)CC3)c3cc(F)ccc32)cc1`: the concentration giving a half-maximal response (EC50) in assay [1] (setting [3]) is 0.49 µM; in the assay with REH (reh), “Not Active”; in the assay with BJ, over 7.57 µM; with 697 (697), “Not Active”; in assay [2] (cpc300), “Not Active”; with Jurkat E6.1 (jurkat e6.1) it was “Not Active”. Further, the CC50 with HT-29 amounted to 2.94 µM; with MDA-MB-231, 7.21 µM; in the assay on PC-3, 7.35 µM.
`CC1=C(CC(=O)N2CCN(CCCN(C)C)CC2)c2cc(F)ccc2/C1=C\c1nc2ccccc2s1`: the EC50 in assay [1] (setting [3]) was 0.097 µM; in the assay with REH (reh) it was “Not Active”; in the assay on BJ, over 7.57 µM; with 697 (697) it was “Not Active”; in [2] (cpc300), “Not Active”; in the assay on Jurkat E6.1 (jurkat e6.1), “Not Active”. For the same compound, the EC50 entry with Raji (raji) was “Not Active”. Besides, the figures for the CC50 in the assay with HT-29, in the assay on MDA-MB-231 and in the assay with PC-3 were 1.62 µM, 2.9 µM and 4.21 µM, respectively.
For the compound `COc1cc(/C=C2/C(C)=C(CC(=O)N(C)CCN(C)C(=O)[C@@H](N)C(C)C)c3cc(F)ccc32)cc(OC)c1OC`, the concentration for a half-maximal effect (EC50) result in assay [1] (nalm16) was “Not Active”; with BJ, over 7.57 µM; with 697 (setting [7]), 0.96 µM; in [2] (cpc300) it was “Not Active”; with Jurkat E6.1 (jurkat e6.1) it was “Not Active”; in the assay on Raji (raji), “Not Active”. The 50% cytotoxic concentration (CC50) worked out at 10.7 µM in the assay with HT-29, 18.8 µM with MDA-MB-231 and 17.7 µM in the assay with PC-3.
